Results: ChEMBL document CHEMBL1141098, “Molecular modeling of wild-type and D816V c-Kit inhibition based on ATP-competitive binding of ellipticine derivatives to tyrosine kinases” (J Med Chem, 2005)

Columns and labels:
[1] = target: Mast/stem cell growth factor receptor Kit (Homo sapiens, UniProt P10721, D816V); assay: Inhibitory concentration against c-Kit D816V type expressed in recombinant baculovirus
Procedure, shortened: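 Recombinant c-Kit D816V expressed in baculovirus-infected High Five cells (MOI 10, harvested 90 h), purified by ion exchange then Ni affinity chromatography. ELISA on poly-Glu/Tyr (1:4)-coated wells; 10 nM final enzyme in 10 mM MgCl2, 1 mM MnCl2, 1 mM vanadate, 20 mM HEPES pH 7.3, BSA; 15 min at 25 °C, EDTA stop. Anti-phosphotyrosine-HRP detection, OPD, absorbance 492 nm; IC50 from inhibition.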

[2] = target: Mast/stem cell growth factor receptor Kit (Homo sapiens, UniProt P10721); assay: Inhibitory concentration against c-Kit wild type expressed in recombinant baculovirus
Sequence of Mast/stem cell growth factor receptor Kit (Homo sapiens, UniProt P10721) (P10721 whole entry): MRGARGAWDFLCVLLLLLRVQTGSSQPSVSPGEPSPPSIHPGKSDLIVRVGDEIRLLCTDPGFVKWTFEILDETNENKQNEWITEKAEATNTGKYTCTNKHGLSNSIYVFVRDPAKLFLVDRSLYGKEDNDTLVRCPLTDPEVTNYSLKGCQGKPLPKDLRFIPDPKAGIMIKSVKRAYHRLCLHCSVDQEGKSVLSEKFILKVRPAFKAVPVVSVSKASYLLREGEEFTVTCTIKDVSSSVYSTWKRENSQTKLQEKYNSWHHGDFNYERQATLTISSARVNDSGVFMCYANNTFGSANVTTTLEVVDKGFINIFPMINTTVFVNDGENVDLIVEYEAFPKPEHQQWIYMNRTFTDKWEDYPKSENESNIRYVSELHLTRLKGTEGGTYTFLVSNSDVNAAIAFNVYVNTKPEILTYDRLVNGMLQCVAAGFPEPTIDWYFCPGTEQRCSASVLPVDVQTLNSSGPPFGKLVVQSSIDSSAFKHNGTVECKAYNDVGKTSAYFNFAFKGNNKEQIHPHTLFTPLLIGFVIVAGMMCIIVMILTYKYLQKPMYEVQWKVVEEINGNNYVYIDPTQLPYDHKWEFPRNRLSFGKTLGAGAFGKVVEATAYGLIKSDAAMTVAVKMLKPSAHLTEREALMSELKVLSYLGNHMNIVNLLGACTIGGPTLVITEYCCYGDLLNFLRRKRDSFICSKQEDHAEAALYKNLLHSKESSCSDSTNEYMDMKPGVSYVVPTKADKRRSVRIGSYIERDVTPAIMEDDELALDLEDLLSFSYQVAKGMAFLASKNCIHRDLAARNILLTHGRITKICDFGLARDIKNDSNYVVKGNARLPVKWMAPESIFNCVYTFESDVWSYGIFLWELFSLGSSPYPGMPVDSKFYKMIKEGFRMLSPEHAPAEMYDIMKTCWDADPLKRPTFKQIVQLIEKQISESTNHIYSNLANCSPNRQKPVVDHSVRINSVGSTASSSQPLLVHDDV

[3] = target: Fibroblast growth factor receptor 3 (Homo sapiens, UniProt P22607); assay: Inhibitory activity against Fibroblast growth factor receptor 3
Sequence of Fibroblast growth factor receptor 3 (P22607 whole entry): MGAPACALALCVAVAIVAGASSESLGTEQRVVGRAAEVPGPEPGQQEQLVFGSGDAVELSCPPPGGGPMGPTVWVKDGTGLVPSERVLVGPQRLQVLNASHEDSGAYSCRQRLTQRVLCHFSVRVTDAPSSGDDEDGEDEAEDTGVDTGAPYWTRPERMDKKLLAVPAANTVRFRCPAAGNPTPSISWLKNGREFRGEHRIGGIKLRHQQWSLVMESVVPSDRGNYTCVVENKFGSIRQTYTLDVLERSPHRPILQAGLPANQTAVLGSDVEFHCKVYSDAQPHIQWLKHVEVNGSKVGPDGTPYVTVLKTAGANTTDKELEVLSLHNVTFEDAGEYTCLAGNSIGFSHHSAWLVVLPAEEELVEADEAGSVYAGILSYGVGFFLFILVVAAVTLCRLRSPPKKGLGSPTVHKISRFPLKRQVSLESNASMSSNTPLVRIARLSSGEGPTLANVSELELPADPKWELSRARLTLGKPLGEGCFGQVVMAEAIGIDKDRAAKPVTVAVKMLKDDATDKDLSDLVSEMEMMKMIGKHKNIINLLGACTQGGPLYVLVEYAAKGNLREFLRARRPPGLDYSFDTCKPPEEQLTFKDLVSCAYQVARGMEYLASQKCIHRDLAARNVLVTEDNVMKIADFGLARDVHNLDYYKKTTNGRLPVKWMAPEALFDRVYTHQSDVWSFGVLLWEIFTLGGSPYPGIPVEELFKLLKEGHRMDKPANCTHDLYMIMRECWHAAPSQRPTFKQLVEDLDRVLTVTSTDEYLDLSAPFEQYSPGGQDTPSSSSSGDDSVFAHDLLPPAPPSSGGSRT
Procedure, shortened: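 Commercially supplied FGFR3 enzyme. Value is the IC50 for inhibition of kinase activity.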

Sequence of Mast/stem cell growth factor receptor Kit (Homo sapiens, UniProt P10721, D816V) (P10721 26-976 D816V limits assumed): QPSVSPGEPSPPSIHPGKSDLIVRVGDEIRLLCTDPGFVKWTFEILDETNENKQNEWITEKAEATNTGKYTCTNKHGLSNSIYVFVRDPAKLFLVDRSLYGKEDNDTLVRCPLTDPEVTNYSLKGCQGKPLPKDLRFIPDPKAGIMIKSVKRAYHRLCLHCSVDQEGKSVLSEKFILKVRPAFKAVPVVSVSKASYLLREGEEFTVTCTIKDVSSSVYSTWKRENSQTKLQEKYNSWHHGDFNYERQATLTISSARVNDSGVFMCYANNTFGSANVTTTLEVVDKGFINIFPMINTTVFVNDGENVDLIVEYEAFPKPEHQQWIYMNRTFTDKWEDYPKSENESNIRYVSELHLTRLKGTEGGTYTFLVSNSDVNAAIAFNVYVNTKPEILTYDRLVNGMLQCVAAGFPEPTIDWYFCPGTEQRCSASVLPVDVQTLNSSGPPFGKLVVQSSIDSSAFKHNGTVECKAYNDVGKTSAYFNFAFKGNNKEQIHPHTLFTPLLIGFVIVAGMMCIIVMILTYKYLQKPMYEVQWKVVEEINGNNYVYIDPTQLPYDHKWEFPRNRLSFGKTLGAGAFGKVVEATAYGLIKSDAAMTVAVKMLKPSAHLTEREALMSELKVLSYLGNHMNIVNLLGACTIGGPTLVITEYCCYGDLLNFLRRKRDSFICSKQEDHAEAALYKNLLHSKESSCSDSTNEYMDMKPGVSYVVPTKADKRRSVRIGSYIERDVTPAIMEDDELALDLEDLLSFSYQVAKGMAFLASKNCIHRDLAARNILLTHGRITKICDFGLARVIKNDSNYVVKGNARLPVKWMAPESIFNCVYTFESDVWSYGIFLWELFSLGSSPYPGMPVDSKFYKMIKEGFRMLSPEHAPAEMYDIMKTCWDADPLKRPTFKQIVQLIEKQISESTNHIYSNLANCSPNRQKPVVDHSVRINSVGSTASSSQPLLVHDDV

Cc1c2cc[n+](C)cc2c(C)c2c1[nH]c1ccc(O)cc12
IC50 [1]: 400 nM | IC50 [2]: 400 nM | IC50 [3]: 500 nM

Cc1c2ccncc2c(C)c2c1[nH]c1ccc(Br)cc12
IC50 [1]: > 10000 nM | IC50 [2]: > 10000 nM

CCN(CC)CC[n+]1ccc2c(C)c3[nH]c4ccc(O)cc4c3c(C)c2c1
IC50 [1]: 300 nM | IC50 [2]: 450 nM

CCN(CC)CCCNc1nccc2c(C)c3[nH]c4ncccc4c3cc12
IC50 [1]: 1900 nM | IC50 [2]: 2300 nM

COc1ccc2[nH]c3c(C)c4ccncc4c(C)c3c2c1
IC50 [1]: 600 nM | IC50 [2]: 800 nM

Cc1c2ccncc2c(C)c2c1[nH]c1ccc(O)cc12
IC50 [1]: 400 nM | IC50 [2]: 400 nM | IC50 [3]: 400 nM

CCN(CC)CCCNc1nccc2c(C)c3[nH]c4ccc(OC)cc4c3cc12
IC50 [1]: 2000 nM | IC50 [2]: 2500 nM

CCN(CC)CCCNc1nccc2c(C)c3[nH]c4ccc(O)cc4c3c(C)c12
IC50 [1]: 1200 nM | IC50 [2]: 1400 nM

CCN(CC)CCCNc1nccc2c(C)c3c(c(C)c12)c1cc(O)ccc1n3C
IC50 [1]: 3600 nM | IC50 [2]: 2500 nM | IC50 [3]: 1400 nM

Cc1c2ccncc2c(C)c2c1[nH]c1ccccc12 [ELLIPTECINE]
IC50 [1]: > 10000 nM | IC50 [2]: > 10000 nM
